42 compounds from ChEMBL document CHEMBL4371017, “Discovery and optimization of pyrazole amides as antagonists of CCR1” (Bioorg Med Chem Lett, 2019) can be followed below.

The target of series [1] is T1, C-C chemokine receptor type 1 (Homo sapiens, UniProt P32246).
T1 sequence (P32246 whole entry): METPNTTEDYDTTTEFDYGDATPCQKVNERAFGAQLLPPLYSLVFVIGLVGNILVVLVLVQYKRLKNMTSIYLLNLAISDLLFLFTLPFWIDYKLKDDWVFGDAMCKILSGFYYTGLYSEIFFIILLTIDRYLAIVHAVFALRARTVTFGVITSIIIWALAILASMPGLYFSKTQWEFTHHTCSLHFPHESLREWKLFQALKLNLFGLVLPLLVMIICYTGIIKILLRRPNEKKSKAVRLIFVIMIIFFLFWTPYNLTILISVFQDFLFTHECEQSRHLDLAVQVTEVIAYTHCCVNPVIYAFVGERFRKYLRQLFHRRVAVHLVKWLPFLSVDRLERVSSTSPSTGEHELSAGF
Kind of series: Antagonist activity at recombinant CCR1 (unknown origin) expressed in non-adherent cells co-expressing Galpha16 assessed as inhibition of MIP-1 alpha-induced calcium flux by Fluo-4 NW or Calcium 4 dye based FLIPR TETRA assay. The class given is functional, cell-based. In short, it runs like this:
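The cells stably co-express CCR1 and Gα16 and were loaded with dye for 1 h at room temperature with probenecid (Method A: Fluo-4 NW; Method B: Calcium 4), then plated at 20,000 cells/well. Compounds were tested at 10 doses from a 3,000 nM top (A 3-fold steps, B 4-fold), in 1% DMSO and HBSS/20 mM HEPES pH 7.4. Preincubation was 1 h at room temperature in the dark (A) or 30 min at 37°C then 30 min at room temperature (B). MIP-1α was added at EC80 and the calcium flux recorded.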
On the technique in general: Calcium flux is commonly read through the fluorescence of an indicator in the cells.

The nature of series [2]: Aqueous solubility of the compound. Format: physicochemical. The conditions noted are these: water.

Structures are written as SMILES. Bounds are passed on as bounds.

In the case of `CCC[C@H](NC(=O)c1cnn(-c2ccc(Cl)cc2)c1C)c1cccc(C(F)(F)F)c1F`, the IC50 in series [1] worked out at 10 nM. Still for that read-out and setting: in the case of `Cc1c(C(=O)NCc2cccc(C(F)(F)F)c2)cnn1-c1ccccc1Cl` it was more than 3000 nM; in that of `Cc1c(C(=O)NCc2cccc(C(F)(F)F)c2)cnn1-c1ccc(Cl)cc1`, 600 nM; in that of `Cc1cccc(-n2ncc(C(=O)NCc3cccc(C(F)(F)F)c3)c2C)c1`, more than 3000 nM.

`Cc1nn(-c2ccc(Cl)c(Cl)c2)c(C)c1C(=O)NCc1cccc(C(F)(F)F)c1`: the IC50 in series [1] was more than 3000 nM. On the same count and under the same terms, next, `COCc1c(C(=O)NCc2cccc(C(F)(F)F)c2)cnn1-c1ccc(Cl)cc1`: more than 3000 nM. Still for that read-out and setting: next, `Cc1c(C(=O)NCc2cccc(C(F)(F)F)c2)cnn1-c1ccc(F)cc1`: 790 nM.

`Cc1c(C(=O)NCc2cccnc2)cnn1-c1ccc(Cl)cc1`: in series [1], the concentration for half-maximal inhibition (IC50) was more than 3000 nM. Still for that read-out and setting: next, `Cc1c(C(=O)NCc2ccc(S(C)(=O)=O)nc2)cnn1-c1ccc(Cl)c(Cl)c1`: more than 3000 nM. On the same count and under the same terms, next, `Cc1cc(C(=O)NCc2cccc(C(F)(F)F)c2)c(C)n1-c1ccc(Cl)cc1`: 350 nM. The same measure, in the same setting: in the case of `Cc1c(C(=O)NCc2cccc(C(N)=O)c2)cnn1-c1ccc(Cl)cc1` it was more than 3000 nM; in that of `Cc1c(C(=O)NCc2cccc(N)c2)cnn1-c1ccc(Cl)cc1`, more than 3000 nM; in that of `Cc1c(C(=O)NCc2cccc(C(F)(F)F)c2)nnn1-c1ccc(Cl)cc1`, 2400 nM. `Cc1nc(C(=O)NCc2cccc(C(F)(F)F)c2)nn1-c1ccc(Cl)cc1`: in series [1], the IC50 is more than 3000 nM. The same measure, in the same setting: in the case of `O=C(NCc1cccc(C(F)(F)F)c1)c1cnn(-c2ccc(Cl)cc2)c1CO` it was 1200 nM. On the same count and under the same terms, next, `Cc1c(C(=O)NCc2cccc(O)c2)cnn1-c1ccc(Cl)cc1`: more than 3000 nM; `Cc1cc(-c2ccc(Cl)cc2)sc1C(=O)NCc1cccc(C(F)(F)F)c1`: 1900 nM; `Cc1c(C(=O)NCc2cccc(C(F)(F)F)c2)cnn1-c1cccc(Cl)c1`: more than 3000 nM.

`Cc1c(C(=O)NCc2cccc(C(F)(F)F)c2)cnn1-c1ccccc1`: the 50% inhibitory concentration (IC50) in series [1] was more than 3000 nM.

`Cc1c(C(=O)N[C@@H](C)c2cccc(C(F)(F)F)c2F)cnn1-c1ccc(Cl)cc1`: the IC50 in series [1] came out at 28 nM. In the case of `Cc1c(C(=O)NCc2ccncc2)cnn1-c1ccc(Cl)cc1`, the half-maximal inhibitory concentration (IC50) in series [1] was more than 3000 nM.

Take `Cn1c(C(=O)NCc2cccc(C(F)(F)F)c2)cnc1-c1ccc(Cl)cc1`: the IC50 in series [1] was more than 3000 nM. Turning to `Cc1c(C(=O)NCc2cccc(C(F)(F)F)c2)cnn1-c1ccc([N+](=O)[O-])cc1`, the concentration for half-maximal inhibition (IC50) in series [1] was determined as 960 nM. For the compound `Cc1c(C(=O)NCc2cccc(C(F)(F)F)c2)cnn1-c1ccc(Cl)c(Cl)c1`, the half-maximal inhibitory concentration (IC50) in series [1] amounted to 500 nM. This compound returned a solubility in series [2] of less than 1 µg/mL. On to `Cn1cc(C(=O)NCc2cccc(C(F)(F)F)c2)nc1-c1ccc(Cl)cc1`, for which the half-maximal inhibitory concentration (IC50) in series [1] is more than 3000 nM. Same read-out and setting: in the case of `Nc1c(C(=O)NCc2cccc(C(F)(F)F)c2)cnn1-c1ccc(Cl)cc1` it was more than 3000 nM; in that of `CN(C)c1c(C(=O)NCc2cccc(C(F)(F)F)c2)cnn1-c1ccc(Cl)cc1`, more than 3000 nM. Same read-out and setting: in the case of `Cc1c(C(=O)NCc2ccc(S(C)(=O)=O)cc2)cnn1-c1ccc(Cl)cc1` it was 1700 nM.

`Cc1c(C(=O)NCc2cccc(S(C)(=O)=O)c2)cnn1-c1ccc(Cl)cc1`: the IC50 in series [1] is 2100 nM.

As for `CC(C)(O)c1ccc2c(c1)/C(=C\CCN1CC[C@](O)(c3ccc(Cl)cc3)C(C)(C)C1)c1cccnc1CO2`, the half-inhibitory concentration (IC50) in series [1] came out at 0.8 nM.

Turning to `CNS(=O)(=O)c1ccc(CNC(=O)c2cnn(-c3ccc(Cl)cc3)c2C)cc1`, in series [1], the IC50 was 420 nM. Same read-out and setting: in the case of `CC[C@H](NC(=O)c1cnn(-c2ccc(Cl)cc2)c1C)c1cccc(C(F)(F)F)c1F` it was 13 nM; in that of `Cc1c(C(=O)NCc2cccc(C(F)(F)F)c2)cnn1-c1cccc(C(F)(F)F)c1`, more than 3000 nM; in that of `Cc1c(C(=O)NCc2ccccc2S(C)(=O)=O)cnn1-c1ccc(Cl)cc1`, more than 3000 nM.

With `CCCC(NC(=O)c1cnn(-c2ccc(Cl)cc2)c1C)c1ccc(S(C)(=O)=O)nc1` (stereo not drawn), in series [1], the concentration for half-maximal inhibition (IC50) was found to be 47 nM. Same read-out and setting: in the case of `O=C(NCc1cccc(C(F)(F)F)c1)c1cnn(-c2ccc(Cl)cc2)c1C(F)(F)F` it was more than 3000 nM; in that of `Cc1c(C(=O)NCc2cccc(C(F)(F)F)c2)cnn1Cc1ccccc1`, more than 3000 nM. On the same count and under the same terms, in the case of `Cc1c(C(=O)NCc2ccccn2)cnn1-c1ccc(Cl)cc1` it was more than 3000 nM.

For the compound `Cc1nc(-c2ccc(Cl)cc2)sc1C(=O)NCc1cccc(C(F)(F)F)c1`, in series [1], the IC50 was more than 3000 nM. Consider `O=C(NCc1cccc(C(F)(F)F)c1)c1cnn(-c2ccc(Cl)c(Cl)c2)c1`, for which, in series [1], the concentration for half-maximal inhibition (IC50) was more than 3000 nM. The same measure, in the same setting: next, `CC(C)[C@@H](NC(=O)NCC(C)(C)O)C(=O)N1CC[C@](O)(c2ccc(Cl)cc2)C(C)(C)C1` [BMS-817399]: 3 nM. Regarding `COc1cc(N2CCN(C(=O)Cn3nc(-c4ncc[nH]4)c4cccnc43)CC2)ccc1Cl` [CCX354], the 50% inhibitory concentration (IC50) in series [1] came to 2 nM.

In general, IC50 refers to the midpoint of a concentration-inhibition curve. The term solubility denotes how much of the substance goes into solution per volume. A lower solubility goes with little dissolved substance.
